Assay results: ChEMBL document CHEMBL4706745, “Balanced Intersystem Crossing in Iodinated Silicon-Fluoresceins Allows New Class of Red Shifted Theranostic Agents” (ACS Med Chem Lett, 2021)
Active and inactive are the calls of the source. The calls are words filed in the database; no cut-off is given here.

Tests used:
[1] = system: MDA-MB-231; test: Induction of ROS generation in human MDA-MB-231 cells at 5 uM irradiated with 595 +/- 5 nanometer LED light for 2 hr by DCFH2-DA staining based confocal microscopic analysis; assay type: functional, cell-based
Outline: (§1)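 Cells loaded with 5 μM compound and the ROS sensor DCFH2-DA; kept dark or irradiated with a 595 nm LED for 2 h, with or without NaN3 as singlet oxygen quencher. Green emission imaged by confocal microscopy. Controls: DMSO 0.5% vehicle and H2O2 (500 μM, 2 h) as positive control.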

[2] = Induction of singlet oxygen generation in pH 7.4 DMSO solution at 614 nanometer assessed as singlet oxygen quantum yield irradiated with 595 nanometer LED light; assay type: functional
[3] = Drug uptake in human HCT-116 cells assessed as cytosolic red emission at 5 uM incubated for 2 hrs by Hoechst-33342 staining based confocal microscopic analysis; assay type: ADME, cell-based; settings: hct-116, 2 h
Outline: (§2)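 Cells incubated with 5 μM for 2 h and washed before confocal imaging of intracellular red emission.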

[4] = system: HCT-116; test: Induction of ROS generation in human HCT-116 cells at 5 uM irradiated with 595 +/- 5 nanometer LED light for 2 hr by DCFH2-DA staining based confocal microscopic analysis; assay type: functional, cell-based; outline: as §1
[5] = system: HCT-116; test: Induction of apoptosis in human HCT-116 cells assessed as increase in necrotic cells at 5 uM irradiated with 595 +/- 5 nanometer LED light for 2 hrs by annexin V-FITC and PI staining based confocal microscopic analysis; assay type: functional, cell-based
Outline: (§3)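 Cells treated with 5 μM and either kept dark or irradiated 2 h with a 595 nm LED, with or without NaN3. Annexin V-FITC (early apoptosis) and PI (late apoptosis/necrosis) staining 30 min after PDT, then confocal imaging. DMSO 0.5% vehicle control.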

[6] = Induction of singlet oxygen generation in DMSO/ADMDA solution assessed as decrease in ADMDA absorption irradiated with 595 nanometer LED light at 5 uM; assay type: functional
Outline: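 5 μM compound mixed with the water-soluble trap ADMDA in oxygen-saturated PBS (pH 7.4, 0.5% DMSO), then LED irradiated (595 nm at 9.83 mW/cm2). Decrease in ADMDA absorption monitored, with the first 40 s kept in the dark.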

[7] = system: MDA-MB-231; test: Induction of ROS generation in human MDA-MB-231 cells at 5 uM incubated for 2 hr by DCFH2-DA staining based confocal microscopic analysis; assay type: cell-based; settings: mda-mb-231, 2 h; outline: as §1
[8] = Drug uptake in human MDA-MB-231 cells assessed as cytosolic red emission at 5 uM incubated for 2 hrs by Hoechst-33342 staining based confocal microscopic analysis; assay type: ADME, cell-based; settings: mda-mb-231, 2 h; outline: as §2
[9] = system: HCT-116; test: Induction of apoptosis in human HCT-116 cells at 5 uM irradiated with 595 +/- 5 nanometer LED light for 2 hrs in presence of NaN3 by annexin V-FITC and PI staining based confocal microscopic analysis; assay type: functional, cell-based; outline: as §3
[10] = Fluorescence property of the compound in pH 7.4 PBS buffer assessed as fluorescence quantum yield by fluorescence spectrophotometric method; assay type: physicochemical
[11] = system: MDA-MB-231; test: Induction of apoptosis in human MDA-MB-231 cells assessed as increase in necrotic cells at 5 uM irradiated with 595 +/- 5 nanometer LED light for 2 hrs by annexin V-FITC and PI staining based confocal microscopic analysis; assay type: functional, cell-based; outline: as §3
[12] = Induction of singlet oxygen generation in DMSO solution using singlet oxygen sensor green assessed as increase in SOSG intensity irradiated with 630 nanometer LED light at 5 uM; assay type: functional
[13] = Induction of singlet oxygen generation in pH 7.4 DMSO solution at 614 nanometer assessed as singlet oxygen quantum yield irradiated with 630 nanometer LED light; assay type: functional
[14] = Induction of singlet oxygen generation in DMSO solution using singlet oxygen sensor green assessed as increase in SOSG intensity irradiated with 595 nanometer LED light at 5 uM; assay type: functional
Outline: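 5 μM compound with singlet oxygen sensor green (SOSG); increase in SOSG emission monitored during 595 nm LED irradiation (9.83 mW/cm2).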

[15] = system: MDA-MB-231; test: Induction of apoptosis in human MDA-MB-231 cells at 5 uM irradiated with 595 +/- 5 nanometer LED light for 2 hrs in presence of NaN3 by annexin V-FITC and PI staining based confocal microscopic analysis; assay type: functional, cell-based; outline: as §3
[16] = system: HCT-116; test: Cytotoxicity against human HCT-116 cells assessed as reduction in cell viability at 0.5 to 20 uM incubated for 24 hrs by MTT assay; assay type: cell-based; settings: hct-116, 24 h, dose 0.5-20 µM
Outline: (§4)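 Cells exposed to 0.5–20 μM for 24 h in the dark, then assessed by MTT for viability. Vehicle control included. Mean ± SD, n = 4.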

[17] = Induction of singlet oxygen generation in DMSO/ADMDA solution assessed as decrease in ADMDA absorption irradiated with 630 nanometer LED light at 5 uM; assay type: functional
[18] = system: MDA-MB-231; test: Cytotoxicity against human MDA-MB-231 cells assessed as reduction in cell viability at 0.5 to 20 uM incubated for 24 hrs by MTT assay; assay type: cell-based; settings: mda-mb-231, 24 h, dose 0.5-20 µM; outline: as §4
[19] = system: MDA-MB-231; test: Phototoxicity against human MDA-MB-231 cells assessed as reduction in cell viability irradiated with 595 and 630 nanometer LED light and further incubated for 24 hrs by MTT assay; assay type: functional, cell-based; settings: dose 0.5-20 µM
Outline: (§5)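 MTT viability assay. Cells incubated with 0.5–20 μM, then irradiated with a 595 nm (9.83 mW/cm2) or 630 nm (24.3 mW/cm2) LED for 1 or 2 h, followed by 23 or 22 h dark respectively. Light alone and vehicle controls included. Mean ± SD, n = 4.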

[20] = Photostability in pH 7.4 PBS buffer at 614/630 nanometer irradiated with 630 nanometer LED light for 2 hrs by measuring fluorescence peak; assay type: physicochemical; settings: pH 7.4, 2 h
Outline: (§6)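 Absorption at 614 nm and emission at 630 nm tracked under continuous 595 or 630 nm LED irradiation for 2 h in PBS (pH 7.4, 0.5% DMSO).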

[21] = Photostability in pH 7.4 PBS buffer at 614/630 nanometer irradiated with 595 nanometer LED light for 2 hrs by measuring fluorescence peak; assay type: physicochemical; settings: pH 7.4, 2 h; outline: as §6
[22] = system: HCT-116; test: Phototoxicity against human HCT-116 cells assessed as reduction in cell viability irradiated with 595 and 630 nanometer LED light and further incubated for 24 hrs by MTT assay; assay type: functional, cell-based; settings: dose 0.5-20 µM; outline: as §5
[23] = system: HCT-116; test: Induction of ROS generation in human HCT-116 cells at 5 uM incubated for 2 hr by DCFH2-DA staining based confocal microscopic analysis; assay type: cell-based; settings: hct-116, 2 h; outline: as §1

For `C[Si]1(C)C2=C(I)C(=O)C(I)=CC2=C(c2ccccc2C(=O)O)c2cc(I)c(O)c(I)c21`, the Activity [1] was “Active”, the Activity [2] was 45% and the Drug uptake [3] was “Active”. The Activity [4] was “Active”, the Activity [5] was “inactive” and the Activity [6] was “Active”. For the same molecule, the Activity [7] was “Non-Toxic”, the Drug uptake [8] was “Active” and the Activity [9] was “inactive”. For the same molecule, the Activity [10] was 11%, the Activity [11] was “inactive” and the Activity [12] was “Active”. For the same molecule, the Activity [13] was 30%, the Activity [14] was “Active” and the Activity [15] was “inactive”. For the same molecule, the Activity [16] was “Non-Toxic”, the Activity [17] was “Active” and the Activity [18] was “Non-Toxic”. For the same molecule, the inhibition [19] was “Dose-dependent effect”, the Stabilty [20] was “Stable” and the Stabilty [21] was “Stable”. For the same molecule, the inhibition [22] was “Dose-dependent effect” and the Activity [23] was “Non-Toxic”.
